From ChEMBL document CHEMBL3351394 (J Med Chem, 2014)

Columns and labels:
[1] = molecular target: T1, Bile acid receptor (Homo sapiens) (UniProt Q96RI1); assay: Agonist activity at FXR in human HepG2 cells assessed as induction of BSEP mrNA expression at 10 uM by quantitative PCR method; assay type: cell-based
T1 sequence (whole entry): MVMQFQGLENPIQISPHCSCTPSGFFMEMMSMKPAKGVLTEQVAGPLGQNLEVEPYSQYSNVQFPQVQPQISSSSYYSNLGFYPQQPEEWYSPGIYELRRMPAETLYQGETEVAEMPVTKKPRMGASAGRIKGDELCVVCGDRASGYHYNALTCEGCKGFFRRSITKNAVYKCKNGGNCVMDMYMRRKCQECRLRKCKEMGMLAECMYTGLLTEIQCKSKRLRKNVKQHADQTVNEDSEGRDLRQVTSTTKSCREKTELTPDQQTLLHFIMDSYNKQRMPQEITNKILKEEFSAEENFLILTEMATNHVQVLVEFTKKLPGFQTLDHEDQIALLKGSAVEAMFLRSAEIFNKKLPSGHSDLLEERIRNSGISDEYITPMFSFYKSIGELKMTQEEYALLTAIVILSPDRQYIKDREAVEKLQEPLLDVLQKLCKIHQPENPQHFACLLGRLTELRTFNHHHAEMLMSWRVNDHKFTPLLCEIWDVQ
Summary of the method: (§1)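 HepG2 cells were seeded at 2 × 10⁶ per well. After 24 h they were switched to MEM with 1% charcoal-stripped FCS, and 24 h later dosed with compound (0.1, 0.3, 1, 3, 10 μM; 0.1% DMSO final) for 24 h. Total RNA was reverse transcribed and analysed by qPCR, GAPDH-normalized, ΔΔCt method. Samples were run in duplicate in ≥4 independent experiments.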

[2] = molecular target: T1, Bile acid receptor (Homo sapiens); assay: Agonist activity at FXR in human HepG2 cells assessed as induction of IBABP mrNA expression at 10 uM by quantitative PCR method; assay type: cell-based
[3] = molecular target: T1, Bile acid receptor (Homo sapiens); assay: Agonist activity at FXR in human HepG2 cells assessed as induction of CYP7A1 mrNA expression at 3 uM by quantitative PCR method; assay type: cell-based; summary of the method: as §1
[4] = species: Homo sapiens; assay: Selectivity index, ratio of EC50 for GAL4-tagged PPARgamma (unknown origin) to EC50 for human FXR
[5] = species: Homo sapiens; assay: Selectivity index, ratio of EC50 for GAL4-tagged PPARalpha (unknown origin) to EC50 for human FXR
[6] = molecular target: T1, Bile acid receptor (Homo sapiens); assay: Agonist activity at FXR in human HepG2 cells assessed as induction of IBABP mrNA expression at 1 uM by quantitative PCR method; assay type: cell-based
[7] = molecular target: T1, Bile acid receptor (Homo sapiens); assay: Agonist activity at FXR in human HepG2 cells assessed as induction of IBABP mrNA expression at 0.3 uM by quantitative PCR method; assay type: cell-based
[8] = species: Homo sapiens; assay: Selectivity index, ratio of EC50 for GAL4-tagged PPARdelta (unknown origin) to EC50 for human FXR
[9] = molecular target: T1, Bile acid receptor (Homo sapiens); assay: Agonist activity at FXR in human HepG2 cells assessed as induction of OSTalpha mrNA expression at 0.3 uM by quantitative PCR method; assay type: cell-based; summary of the method: as §1
[10] = molecular target: T1, Bile acid receptor (Homo sapiens); assay: Agonist activity at FXR in human HepG2 cells assessed as induction of OSTalpha mrNA expression at 3 uM by quantitative PCR method; assay type: cell-based; summary of the method: as §1

- Activity [2]: 144%
- Activity [3]: 67%
- Ratio EC50 [4]: 375
- Ratio EC50 [5]: > 1000
- Activity [6]: 161%
- Activity [7]: 145%
- Ratio EC50 [8]: > 1000
- Activity [9]: 198%
- Activity [10]: 149%
Structure (SMILES): COc1ccc(C(=O)Nc2cccc(C(=O)O)c2)c(NC(=O)c2ccc(C(C)(C)C)cc2)c1
- Activity [1]: 308%
